Laboratory results: ChEMBL document CHEMBL2417481, “Regioselective synthesis of 6-substituted-2-amino-5-bromo-4(3H)-pyrimidinones and evaluation of their antiviral activity” (Eur J Med Chem, 2013)

Assays:
[1] = test system: Feline coronavirus; experiment: Antiviral activity against Feline coronavirus infected in cat CRFK cells assessed as inhibition of virus-induced cytopathic effect by MTS assay; format: functional, organism-based; details: Alphacoronavirus 1, CRFK
[2] = test system: Coxsackievirus B4; experiment: Antiviral activity against Coxsackievirus B4 infected in human HeLa cells assessed as reduction in virus-induced cytopathogenicity; format: functional, organism-based; details: Enterovirus B
Outline: (§1)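 Confluent cell monolayers (Vero, HeLa, HEL or MDCK, as named in each line) were infected with 100 CCID50 of virus while exposed to a range of compound concentrations. Cytopathicity was scored once it was complete in untreated infected controls.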

[3] = test system: Human alphaherpesvirus 3; experiment: Antiviral activity against thymidine kinase negative Varicella-zoster virus 07-1 infected in human HEL cells assessed as reduction in the virus plaque formation; format: functional, organism-based; details: Human alphaherpesvirus 3, 07-1, HEL
Outline: (§2)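 Confluent HEL fibroblast cultures received 20 PFU of VZV together with varying compound concentrations. Plaque formation was read when it reached completion in untreated virus controls.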

[4] = test system: Felid alphaherpesvirus 1; experiment: Antiviral activity against Feline Herpes virus infected in cat CRFK cells assessed as inhibition of virus-induced cytopathic effect by MTS assay; format: functional, organism-based; details: Felid alphaherpesvirus 1, CRFK
[5] = test system: Human alphaherpesvirus 3; experiment: Antiviral activity against thymidine kinase positive Varicella-zoster virus OKA infected in human HEL cells assessed as reduction in virus plaque formation; format: functional, cell-based, Human herpesvirus 3 strain Oka vaccine; details: Human alphaherpesvirus 3, OKA; outline: as §2
[6] = test system: Mammalian orthoreovirus 1; experiment: Antiviral activity against Reovirus-1 infected in african green monkey Vero cells assessed as reduction in virus-induced cytopathogenicity; format: functional, organism-based; details: Mammalian orthoreovirus 1, Vero
Outline: (§3)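 Confluent Vero monolayers in 96-well plates were inoculated with 100 CCID50 of virus together with varying compound concentrations. Cytopathicity was scored once it was complete in untreated virus-infected control cultures.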

[7] = test system: Human alphaherpesvirus 2; experiment: Antiviral activity against Herpes simplex virus-2 G infected in human HEL cells assessed as reduction in virus-induced cytopathogenicity; format: functional, organism-based; details: Human alphaherpesvirus 2, strain G; outline: as §1
[8] = test system: Cytomegalovirus; experiment: Antiviral activity against Cytomegalovirus AD-169 infected in human HEL cells assessed as reduction in virus plaque formation; format: functional, organism-based; details: Human betaherpesvirus 5, AD-169, HEL
Outline: (§4)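 Confluent HEL fibroblasts were inoculated with 100 PFU of CMV at graded compound concentrations. Plaques were counted once formation was complete in untreated infected controls.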

[9] = Cytotoxicity against human HEL cells assessed as morphological changes; format: cell-based
[10] = Cytotoxicity against cat CRFK cells assessed as cell viability by MTS assay; format: cell-based, Felis catus
[11] = test system: Respiratory syncytial virus; experiment: Antiviral activity against Respiratory syncytial virus Long infected in human HeLa cells assessed as reduction in virus-induced cytopathogenicity; format: functional, organism-based; outline: as §1
[12] = test system: Punta Toro virus; experiment: Antiviral activity against Punta Toro virus infected in african green monkey Vero cells assessed as reduction in virus-induced cytopathogenicity; format: functional, organism-based; outline: as §1
[13] = test system: Cytomegalovirus; experiment: Antiviral activity against Cytomegalovirus Davis infected in human HEL cells assessed as reduction in virus plaque formation; format: functional, organism-based; details: Human betaherpesvirus 5, Davis; outline: as §4
[14] = test system: Vesicular stomatitis virus; experiment: Antiviral activity against Vesicular stomatitis virus infected in human HEL cells assessed as reduction in virus-induced cytopathogenicity; format: functional, organism-based; outline: as §1
[15] = Cytotoxicity against MDCK cells assessed as morphological changes; format: cell-based, Canis lupus familiaris; details: dog
[16] = test system: Influenza B virus; experiment: Antiviral activity against Influenza B virus infected in MDCK cells assessed as reduction in virus-induced cytopathogenicity; format: functional, organism-based; outline: as §1
[17] = test system: Influenza A virus; experiment: Antiviral activity against Influenza A virus H1N1 infected in MDCK cells assessed as reduction in virus-induced cytopathogenicity; format: functional, organism-based; outline: as §1
[18] = Cytotoxicity against african green monkey Vero cells assessed as morphological changes; format: cell-based; details: chlorocebus sabaeus
[19] = test system: Coxsackievirus B4; experiment: Antiviral activity against Coxsackievirus B4 infected in african green monkey Vero cells assessed as reduction in virus-induced cytopathogenicity; format: functional, organism-based; details: Enterovirus B; outline: as §1
[20] = test system: Vesicular stomatitis virus; experiment: Antiviral activity against Vesicular stomatitis virus infected in human HeLa cells assessed as reduction in virus-induced cytopathogenicity; format: functional, organism-based; outline: as §1
[21] = Cytotoxicity against human HeLa cells assessed as morphological changes; format: cell-based
[22] = test system: Human alphaherpesvirus 1; experiment: Antiviral activity against Herpes simplex virus-1 KOS infected in human HEL cells assessed as reduction in virus-induced cytopathogenicity; format: functional, organism-based; details: Human alphaherpesvirus 1, KOS; outline: as §1
[23] = test system: Human respirovirus 3; experiment: Antiviral activity against Parainfluenza virus 3 infected in african green monkey Vero cells assessed as reduction in virus-induced cytopathogenicity; format: functional, organism-based; details: Human respirovirus 3, Vero; outline: as §3
[24] = test system: Human alphaherpesvirus 1; experiment: Antiviral activity against thymidine kinase negative […] Herpes simplex virus-1 KOS infected in human HEL cells assessed as reduction in virus-induced cytopathogenicity; format: functional, organism-based; details: Human alphaherpesvirus 1, KOS; outline: as §1
[25] = test system: Sindbis virus; experiment: Antiviral activity against Sindbis virus infected in african green monkey Vero cells assessed as reduction in virus-induced cytopathogenicity; format: functional, organism-based; outline: as §1
[26] = test system: Influenza A virus; experiment: Antiviral activity against Influenza A virus […] infected in MDCK cells assessed as reduction in virus-induced cytopathogenicity; format: functional, organism-based; outline: as §1

| SMILES | EC50 [1] | EC50 [2] | EC50 [3] | EC50 [4] | EC50 [5] | EC50 [6] | EC50 [7] | EC50 [8] | MCC [9] | MCC [10] | EC50 [11] | EC50 [12] | EC50 [13] | EC50 [14] | MCC [15] | EC50 [16] | EC50 [17] | MCC [18] | EC50 [19] | EC50 [20] | further results |
| --- | --- | --- | --- | --- | --- | --- | --- | --- | --- | --- | --- | --- | --- | --- | --- | --- | --- | --- | --- | --- | --- |
| CCCc1nc(N)[nH]c(=O)c1Br | > 100 µM | > 100 µM | > 100 µM | > 100 µM | > 100 µM | > 100 µM | > 100 µM | > 100 µM | > 100 µM | > 100 µM | > 100 µM | > 100 µM | > 100 µM | > 100 µM | > 100 µM | > 100 µM | > 100 µM | > 100 µM | > 100 µM | > 100 µM | MCC [21]: > 100 µM; EC50 [22]: > 100 µM; EC50 [23]: > 100 µM; EC50 [24]: > 100 µM; EC50 [25]: > 100 µM; EC50 [26]: > 100 µM |
| CCCCc1nc(N)[nH]c(=O)c1Br | > 100 µM | > 20 µM | > 20 µM | > 100 µM | > 20 µM | > 100 µM | > 100 µM | > 20 µM | ≥ 100 µM | > 100 µM | > 20 µM | > 100 µM | > 20 µM | > 100 µM | > 100 µM | > 100 µM | > 100 µM | > 100 µM | > 100 µM | 10 µM | MCC [21]: 100 µM; EC50 [22]: > 100 µM; EC50 [23]: > 100 µM; EC50 [24]: > 100 µM; EC50 [25]: > 100 µM; EC50 [26]: > 100 µM |
| Cc1cc(C)c(/C=C/c2nc(N)[nH]c(=O)c2Br)c(C)c1 | > 20 µM | > 20 µM | 5.3 µM | 1.5 µM | 2.5 µM | > 20 µM | > 20 µM | 11 µM | > 20 µM | 58 µM | > 20 µM | > 20 µM | 8.9 µM | > 20 µM | > 20 µM | > 20 µM | > 20 µM | 100 µM | > 20 µM | > 20 µM | MCC [21]: 100 µM; EC50 [22]: > 20 µM; EC50 [23]: > 20 µM; EC50 [24]: > 20 µM; EC50 [25]: > 20 µM; EC50 [26]: > 20 µM |
| COc1ccc(/C=C/c2nc(N)[nH]c(=O)c2Br)cc1OC | > 100 µM | > 100 µM | > 100 µM | > 100 µM | > 100 µM | > 100 µM | > 100 µM | > 100 µM | > 100 µM | > 100 µM | > 100 µM | > 100 µM | > 100 µM | > 100 µM | 100 µM | > 20 µM | > 20 µM | > 100 µM | > 100 µM | 45 µM | MCC [21]: > 100 µM; EC50 [22]: > 100 µM; EC50 [23]: > 100 µM; EC50 [24]: > 100 µM; EC50 [25]: > 100 µM; EC50 [26]: > 20 µM |
